Series [1] deals with Mus musculus. In words: Anxiolytic activity in albino mouse assessed as total number of entries into arms at 100 mg/kg, ip by plus-maze test. It counts as functional. Conditions: route intraperitoneal. In short, it runs like this:
(§1)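 Mice given compounds i.p. at 100 mg/kg in DMSO/water (1:4), about 0.1 mL, 1 h before testing; controls got 0.1 mL vehicle; n = 7–8. Housed eight per cage, 20 ± 2 °C, 12 h light/dark. Each animal did the plus-maze first, then forced swim.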

For series [2], the system named is Mus musculus. The experiment in a line: Antidepressant activity in albino mouse assessed as immobility time at 100 mg/kg, ip by forced swim test. The series is classed as functional. As to conditions: route intraperitoneal. The gist of the method:
as §1

In series [3] the target is T1, Amine oxidase [flavin-containing] B (Rattus norvegicus, UniProt P19643).
T1 sequence (P19643 whole entry): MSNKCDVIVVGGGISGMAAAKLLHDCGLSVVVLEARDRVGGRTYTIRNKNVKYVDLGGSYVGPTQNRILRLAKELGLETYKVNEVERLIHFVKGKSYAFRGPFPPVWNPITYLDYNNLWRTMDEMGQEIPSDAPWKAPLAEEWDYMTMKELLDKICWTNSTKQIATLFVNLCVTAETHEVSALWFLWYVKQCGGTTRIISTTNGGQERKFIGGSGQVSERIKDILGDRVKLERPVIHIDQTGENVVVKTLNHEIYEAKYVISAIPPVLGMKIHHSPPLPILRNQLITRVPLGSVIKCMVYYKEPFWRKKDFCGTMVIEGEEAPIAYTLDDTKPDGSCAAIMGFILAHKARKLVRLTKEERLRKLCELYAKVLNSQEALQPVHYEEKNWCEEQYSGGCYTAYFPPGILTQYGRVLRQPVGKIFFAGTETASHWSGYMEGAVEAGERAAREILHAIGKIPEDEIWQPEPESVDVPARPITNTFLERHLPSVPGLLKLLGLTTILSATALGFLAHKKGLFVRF
The experiment in a line: Inhibition of MAO-B in rat liver homogenate after 60 mins by residual activity plot. The series is classed as tissue-based.

Series [4] concerns Mus musculus. In words: Anxiolytic activity in albino mouse assessed as time spent on closed arm at 100 mg/kg, ip by plus-maze test. The series is classed as functional. The arrangement: unit not given here. Conditions: route intraperitoneal. The gist of the method: as §1
Series [5] deals with T2, Amine oxidase [flavin-containing] A (Rattus norvegicus, UniProt P21396).
T2 sequence (P21396 whole entry): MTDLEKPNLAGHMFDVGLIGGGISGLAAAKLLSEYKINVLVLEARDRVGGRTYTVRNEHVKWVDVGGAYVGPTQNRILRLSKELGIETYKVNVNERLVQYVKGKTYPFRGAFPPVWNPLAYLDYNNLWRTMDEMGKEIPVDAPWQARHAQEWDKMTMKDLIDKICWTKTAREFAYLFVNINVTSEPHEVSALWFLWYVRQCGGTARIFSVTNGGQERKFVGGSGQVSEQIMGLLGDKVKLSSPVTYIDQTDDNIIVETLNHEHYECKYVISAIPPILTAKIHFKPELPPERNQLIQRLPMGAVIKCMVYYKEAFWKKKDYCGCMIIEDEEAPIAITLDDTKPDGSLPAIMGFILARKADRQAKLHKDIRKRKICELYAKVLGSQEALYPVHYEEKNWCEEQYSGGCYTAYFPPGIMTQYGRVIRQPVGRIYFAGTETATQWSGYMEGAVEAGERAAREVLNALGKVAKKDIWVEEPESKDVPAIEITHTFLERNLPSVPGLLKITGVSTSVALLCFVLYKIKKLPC
The experiment in a line: Inhibition of MAO-A in rat liver homogenate after 60 mins by Lineweaver-Burke plot. It counts as tissue-based. As to conditions: for Activity: rat, 1 h, TDE = time-dependent effect.

The target of series [6] is T1, Amine oxidase [flavin-containing] B. In words: Inhibition of MAO-B in rat liver homogenate after 60 mins by Lineweaver-Burke plot. Conditions: for Activity: rat, 1 h, TDE = time-dependent effect. It counts as tissue-based.
Series [7] addresses T2, Amine oxidase [flavin-containing] A. The experiment in a line: Inhibition of MAO-A in rat liver homogenate after 60 mins by residual activity plot. The series is classed as tissue-based.
Series [8] concerns Mus musculus. In words: Anxiolytic activity in albino mouse assessed as time spent on closed arm at 5 mg/kg, ip by plus-maze test. It counts as functional. Conditions: route intraperitoneal.
The test system of series [9] is Mus musculus. In words: Anxiolytic activity in albino mouse assessed as total number of entries into arms at 5 mg/kg, ip by plus-maze test. It counts as functional. Conditions: route intraperitoneal.
For series [10], the system named is Mus musculus. In words: Antidepressant activity in albino mouse assessed as immobility time at 5 mg/kg, ip by forced swim test. It counts as functional. Conditions: route intraperitoneal.

Each structure is given as a SMILES string.

Broadly, the IC50 is the concentration that gives 50% inhibition. The term Ki denotes a dissociation constant, usually derived from enzyme kinetics or from competition with a known ligand. For `COc1ccc(C2=NN(c3nc4ccccc4c(=O)n3C)C(c3ccco3)C2)cc1` (stereo not drawn), the arm entries in series [1] amounted to 5.57 entries. For the same compound, the Activity is 69% in series [2], 226 in series [4], “tde” in [5] and “tde” in [6]. Besides, the values for the IC50 in [3] and in [7] were 2.03 µM and 418 µM, respectively. The Ki came out at 6.8 µM in [5] and 1.48 µM in [6].
On to `COc1ccc(C2CC(c3ccccc3)=NN2c2nc3ccccc3c(=O)n2C)cc1` (stereo not drawn), for which, in [1], the arm entries amounted to 5.37 entries. Besides, the Activity in series [2] is 58%; in series [4], 162.43; in series [5], “tde”; in series [6], “tde”. The IC50 in [3] amounted to 400 µM; in [7], 4.51 µM. The Ki is 1.03 µM in series [5] and 9.9 µM in series [6].
On to `Cn1c(N2N=C(c3ccc(Cl)cc3)CC2c2cccs2)nc2ccccc2c1=O` (stereo not drawn), for which, in [1], the arm entries turned out to be 2.29 entries. For the same compound, the Activity in series [2] is 61.83%; in series [4] it was 244.5; in series [5], “tde”; in series [6], “tde”. Moreover, the IC50 in series [3] was 27.6 µM; in series [7], 420 µM. Besides, the inhibitory constant (Ki) in [5] amounted to 65.3 µM; in [6], 25.6 µM.
Take `Cc1ccc(C2=NN(c3nc4ccccc4c(=O)n3C)C(c3ccco3)C2)cc1` (stereo not drawn): the arm entries in series [1] was determined as 9 entries. Also, the Activity in series [2] was 64%; in [4], 208.57; in series [5], “tde”; in series [6] it was “tde”. Moreover, the IC50 in series [3] came out at 77.1 µM; in [7], 410 µM. The Ki in series [5] was 140 µM; in [6] it was 88.6 µM.
Take `Cn1c(N2N=C(c3ccccc3)CC2c2ccc(Cl)cc2)nc2ccccc2c1=O` (stereo not drawn): the arm entries in [1] worked out at 4.12 entries. Moreover, the Activity in [2] is recorded as 42.37%; in series [4], 154.75; in series [5], “tde”; in series [6] it was “tde”. For the same compound, the IC50 in [3] was 416 µM; in series [7], 3.7 µM. Further, the Ki in [5] came to 2.7 µM; in [6] it was 18.4 µM.
`Cn1c(N2N=C(c3ccccc3)CC2c2cccc(Cl)c2)nc2ccccc2c1=O` (stereo not drawn): the arm entries in [1] came to 3.75 entries. Moreover, the Activity in series [2] is on record as 26.25%; in [4], 218.25; in series [5], “tde”; in series [6], “tde”. Moreover, the IC50 in series [3] turned out to be 400 µM; in [7], 1.02 µM. For the same compound, the Ki came to 0.9 µM in series [5] and 5.8 µM in [6].
On to `Cc1ccc(C2CC(c3ccccc3)=NN2c2nc3ccccc3c(=O)n2C)cc1` (stereo not drawn), for which the arm entries in [1] is 3.87 entries. The Activity in [2] is reported as 43.25%; in [4] it was 178.25; in series [5], “tde”; in series [6], “tde”. Further, the IC50 in series [3] is 484 µM; in [7], 4.51 µM. The Ki in series [5] amounted to 2.56 µM; in [6] it was 7.9 µM.
`Cn1c(N2N=C(c3ccc(Cl)cc3)CC2c2ccco2)nc2ccccc2c1=O` (stereo not drawn): the arm entries in series [1] was determined as 4.86 entries. Also, the Activity in [2] is 74%; in series [4], 204; in [5], “tde”; in series [6] it was “tde”. Also, the IC50 was found to be 7.22 µM in [3] and 450 µM in series [7]. For the same compound, the Ki was found to be 28.7 µM in series [5] and 9.25 µM in [6].
`Cn1c(N2N=C(c3ccccc3)CC2c2ccccc2)nc2ccccc2c1=O` (stereo not drawn): the arm entries in series [1] was found to be 4.37 entries. Further, the Activity in [2] is on record as 27%; in series [4], 222.27; in [5] it was “tde”; in series [6], “tde”. Also, the IC50 in series [3] stood at 410 µM; in [7] it was 9.46 µM. Also, the Ki was determined as 9.9 µM in [5] and 25.2 µM in [6].
On to `Cn1c(N2N=C(c3ccccc3)CC2c2ccc(Br)cc2)nc2ccccc2c1=O` (stereo not drawn), for which, in series [1], the arm entries was found to be 3.25 entries. Besides, the Activity is 65.12% in series [2], 230 in series [4], “tde” in series [5] and “tde” in series [6]. Moreover, the figures for the IC50 in [3] and in [7] were 485 µM and 1.68 µM, respectively. Further, the Ki is 1.17 µM in series [5] and 10.6 µM in series [6].
As for `COc1ccc(C2=NN(c3nc4ccccc4c(=O)n3C)C(c3cccs3)C2)cc1` (stereo not drawn), the arm entries in [1] amounted to 5.13 entries. Moreover, the Activity is 61.13% in series [2], 248.5 in series [4], “tde” in series [5] and “tde” in series [6]. The IC50 in series [3] was determined as 15.2 µM; in [7], 440 µM. In addition, the results for the Ki in series [5] and in series [6] were 25.3 µM and 16.3 µM, respectively.
On to `O=C(NCCN1CCOCC1)c1ccc(Cl)cc1` [MOCLOBEMIDE], for which the Activity turned out to be 250.72% in [8] and 54.3% in series [10]. In addition, the arm entries in series [9] came to 6.15 entries. In addition, in [6], the Ki turned out to be 10.2 µM.

For the origin of these results see ChEMBL document CHEMBL1140866, “New pyrazoline bearing 4(3H)-quinazolinone inhibitors of monoamine oxidase: synthesis, biological evaluation, and structural determinants of MAO-A and MAO-B selectivity” (Bioorg Med Chem, 2009).
